Entries after “also recorded” stand apart in the source; their conditions may differ. Like-named read-outs stand apart in the source and are kept apart here.
Tests used:
[1] = Urinary excretion of unchanged drug in rats after a single oral dose; format: in vivo, Sprague-Dawley rats; details: rat; for Time period of highest urinary excretion ratio: oral 50 mg kg^−1; for Cumulative amount in urine: n = 5, mean ± SD; for Cumulative urinary excretion, share of the total dose: oral 50 mg kg^−1, during 48 h, unchanged drug
Outline: (§1)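 Male Sprague-Dawley rats (220 ± 20 g), fasted 12 h, given 50 mg kg−1 by gavage in 0.5% CMC-Na (n = 5/group). Urine and feces were collected in metabolic cages at intervals to 48 h; feces were air-dried, weighed and homogenised in saline. Bile-duct-cannulated rats (ether anaesthesia) were dosed after recovery, with bile collected every 2 h to 12 h. Unchanged drug was measured by UHPLC-MS/MS (positive ESI MRM, internal standard; LLOQ 0.005 μg mL−1).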

[2] = Fecal excretion of unchanged drug in rats after a single oral dose; format: in vivo, Sprague-Dawley rats; details: rat; for Time period of highest fecal excretion ratio: oral 50 mg kg^−1; for Cumulative amount in feces: n = 5, mean ± SD; for Accumulative fecal excretion, share of the total dose: unchanged drug
Outline: as §1

[3] = format: in vivo, Sprague-Dawley rats; details: for Cumulative amount in bile: bile duct cannulated rat, n = 5, mean ± SD; for Cumulative biliary excretion, share of the dose: rat, oral 50 mg kg^−1, during 12 h, unchanged drug
Outline: as §1

[4] = Total cumulative excretion in three routes; format: in vivo, Sprague-Dawley rats; details: rat, oral 50 mg kg^−1, unchanged drug
Outline: as §1

[5] = format: in vivo, Sprague-Dawley rats; details: for Number of metabolites detected and tentatively identified: rat bile, urine, plasma and feces, oral 100 mg kg^−1; for Metabolic stability, comparison in words: rat in vivo metabolite profile, HFBA vs HPABA, R-HFBA vs S-HFBA
Outline: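 Fasted male Sprague-Dawley rats (n = 5/group) received a single 100 mg kg−1 gavage in 0.5% CMC-Na. Urine and feces were collected 0–24 h in metabolic cages, heparinised plasma at 0.5, 3 and 6 h, and bile 0–12 h from bile-duct-catheterised rats. Feces were powdered and sonicated in methanol for 30 min. Analysis was by UHPLC-FT-ICR-MS, positive ESI, m/z 50–1000, with MS/MS at 10 eV.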

[6] = cited from earlier work
[7] = cited from earlier work; remark: listed apart in the source
[8] = cited from earlier work; remark: listed apart in the source
[9] = cited from earlier work; remark: listed apart in the source
[10] = rats, oral (oral or intravenous) administration of each enantiomer

SMILES: CC(O)C(=O)Nc1ccc(C(F)(F)F)cc1C(=O)O (stereo not shown) [R-HFBA, 2-(2-Hydroxypropanamido)-5-trifluoromethyl benzoic acid]
- Time period of highest urinary excretion ratio [1]: 0 to 2 h
- Cumulative amount in urine ([1]; oral 50 mg kg^−1, 2 h): 2747 ± 332 µg
- Cumulative amount in urine ([1]; oral 50 mg kg^−1, 4 h): 3149 ± 292 µg
- Cumulative amount in urine ([1]; oral 50 mg kg^−1, 6 h): 3309 ± 457 µg
- Cumulative amount in urine ([1]; oral 50 mg kg^−1, 8 h): 3894 ± 504 µg
- Cumulative amount in urine ([1]; oral 50 mg kg^−1, 10 h): 4010 ± 450 µg
- Cumulative amount in urine ([1]; oral 50 mg kg^−1, 12 h): 4117 ± 435 µg
- Cumulative amount in urine ([1]; oral 50 mg kg^−1, 24 h): 4333 ± 518 µg
- Cumulative amount in urine ([1]; oral 50 mg kg^−1, 36 h): 4394 ± 485 µg
- Cumulative amount in urine ([1]; oral 50 mg kg^−1, 48 h): 4425 ± 478 µg
- Cumulative urinary excretion, share of the total dose [1]: 40.2%
- Time period of highest fecal excretion ratio [2]: 6 to 8 h
- Cumulative amount in feces ([2]; oral 50 mg kg^−1, 2 h): 6.300 ± 1.60 µg
- Cumulative amount in feces ([2]; oral 50 mg kg^−1, 4 h): 11.00 ± 3.50 µg
- Cumulative amount in feces ([2]; oral 50 mg kg^−1, 6 h): 254.1 ± 400 µg
- Cumulative amount in feces ([2]; oral 50 mg kg^−1, 8 h): 1216 ± 518 µg
- Cumulative amount in feces ([2]; oral 50 mg kg^−1, 10 h): 1980 ± 512 µg
- Cumulative amount in feces ([2]; oral 50 mg kg^−1, 12 h): 2362 ± 629 µg
- Cumulative amount in feces ([2]; oral 50 mg kg^−1, 24 h): 2687 ± 598 µg
- Cumulative amount in feces ([2]; oral 50 mg kg^−1, 36 h): 2782 ± 635 µg
- Cumulative amount in feces ([2]; oral 50 mg kg^−1, 48 h): 2817 ± 626 µg
- Accumulative fecal excretion, share of the total dose ([2]; oral 50 mg kg^−1, 48 h): 25.6%
- Cumulative amount in bile ([3]; oral 50 mg kg^−1, 2 h): 185.3 ± 8.20 µg
- Cumulative amount in bile ([3]; oral 50 mg kg^−1, 4 h): 531.7 ± 95.4 µg
- Cumulative amount in bile ([3]; oral 50 mg kg^−1, 6 h): 783.1 ± 56.6 µg
- Cumulative amount in bile ([3]; oral 50 mg kg^−1, 8 h): 925.9 ± 68.1 µg
- Cumulative amount in bile ([3]; oral 50 mg kg^−1, 10 h): 1075 ± 62.6 µg
- Cumulative amount in bile ([3]; oral 50 mg kg^−1, 12 h): 1239 ± 54.6 µg
- Cumulative biliary excretion, share of the dose [3]: 11.3%
- Total cumulative excretion in three routes, share of the dose [4]: 65.8%
- Number of metabolites detected and tentatively identified [5]: 7
- Metabolic stability, comparison in words [5]: more metabolically stable than S-HFBA
- AUC compared with S-HFBA [6, 10]: greater; also recorded: larger
- Clearance (CL) compared with S-HFBA [6, 10]: significantly lower
- t1/2 compared with S-HFBA [6, 10]: greater; also recorded: longer
- Anti-inflammatory activity compared with aspirin [7]: superior to aspirin
- Antiplatelet aggregation activity compared with aspirin [8]: superior to aspirin
- Gastrointestinal toxicity compared with aspirin [9]: less

SMILES: CC(O)C(=O)Nc1ccc(C(F)(F)F)cc1C(=O)O (stereo not shown) [S-HFBA, 2-(2-Hydroxypropanamido)-5-trifluoromethyl benzoic acid]
- Time period of highest urinary excretion ratio [1]: 0 to 2 h
- Cumulative amount in urine ([1]; oral 50 mg kg^−1, 2 h): 1831 ± 253 µg
- Cumulative amount in urine ([1]; oral 50 mg kg^−1, 4 h): 2525 ± 285 µg
- Cumulative amount in urine ([1]; oral 50 mg kg^−1, 6 h): 2713 ± 185 µg
- Cumulative amount in urine ([1]; oral 50 mg kg^−1, 8 h): 3098 ± 279 µg
- Cumulative amount in urine ([1]; oral 50 mg kg^−1, 10 h): 3249 ± 294 µg
- Cumulative amount in urine ([1]; oral 50 mg kg^−1, 12 h): 3313 ± 319 µg
- Cumulative amount in urine ([1]; oral 50 mg kg^−1, 24 h): 3413 ± 251 µg
- Cumulative amount in urine ([1]; oral 50 mg kg^−1, 36 h): 3469 ± 216 µg
- Cumulative amount in urine ([1]; oral 50 mg kg^−1, 48 h): 3489 ± 225 µg
- Cumulative urinary excretion, share of the total dose [1]: 31.7%
- Time period of highest fecal excretion ratio [2]: 10 to 12 h
- Cumulative amount in feces ([2]; oral 50 mg kg^−1, 2 h): 5.800 ± 7.70 µg
- Cumulative amount in feces ([2]; oral 50 mg kg^−1, 4 h): 17.60 ± 18.9 µg
- Cumulative amount in feces ([2]; oral 50 mg kg^−1, 6 h): 89.90 ± 80.3 µg
- Cumulative amount in feces ([2]; oral 50 mg kg^−1, 8 h): 791.6 ± 519 µg
- Cumulative amount in feces ([2]; oral 50 mg kg^−1, 10 h): 1604 ± 459 µg
- Cumulative amount in feces ([2]; oral 50 mg kg^−1, 12 h): 2470 ± 203 µg
- Cumulative amount in feces ([2]; oral 50 mg kg^−1, 24 h): 2764 ± 248 µg
- Cumulative amount in feces ([2]; oral 50 mg kg^−1, 36 h): 2878 ± 213 µg
- Cumulative amount in feces ([2]; oral 50 mg kg^−1, 48 h): 2944 ± 252 µg
- Accumulative fecal excretion, share of the total dose ([2]; oral 50 mg kg^−1, 48 h): 26.8%
- Cumulative amount in bile ([3]; oral 50 mg kg^−1, 2 h): 170.8 ± 14.1 µg
- Cumulative amount in bile ([3]; oral 50 mg kg^−1, 4 h): 515.4 ± 77.5 µg
- Cumulative amount in bile ([3]; oral 50 mg kg^−1, 6 h): 571.8 ± 95.4 µg
- Cumulative amount in bile ([3]; oral 50 mg kg^−1, 8 h): 652.9 ± 50.7 µg
- Cumulative amount in bile ([3]; oral 50 mg kg^−1, 10 h): 745.6 ± 57.7 µg
- Cumulative amount in bile ([3]; oral 50 mg kg^−1, 12 h): 817.0 ± 90.9 µg
- Cumulative biliary excretion, share of the dose [3]: 7.4%
- Total cumulative excretion in three routes, share of the dose [4]: 58.5%
- Number of metabolites detected and tentatively identified [5]: 8
- Anti-inflammatory activity compared with aspirin [7]: superior to aspirin
- Antiplatelet aggregation activity compared with aspirin [8]: superior to aspirin
- Gastrointestinal toxicity compared with aspirin [9]: less

SMILES: CC(O)C(=O)Nc1ccc(C(F)(F)F)cc1C(=O)O (stereo not shown) [HFBA, 2-(2-Hydroxypropanamido)-5-trifluoromethyl benzoic acid]
- Number of metabolites detected and tentatively identified [5]: 8
- Metabolic stability, comparison in words [5]: more metabolically stable than HPABA
- Bioavailability compared with HPABA [6]: better
- Half-life compared with HPABA [6]: longer
